Data taken from ChEMBL document CHEMBL3044889, “Synthesis and quantitative structure-activity relationship (QSAR) study of novel 4-acyloxypodophyllotoxin derivatives modified in the A and C rings as insecticidal agents” (2013).

What was measured:
Format in all cases: functional
[1] = tested on: Mythimna separata; test: Insecticidal activity against pre-third-instar larvae of Mythimna separata (Oriental armyworm) assessed as corrected mortality rate at 1 mg/ml measured after 35 days by the leaf-dipping method; conditions: 840 h
Procedure, shortened: (§1)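 Test solutions 1 mg/mL in acetone; fresh wheat leaves dipped 3 s, air-dried indoors; acetone-only leaves as blank control. Ten larvae per dish fed treated leaves, topped up if consumed; untreated fresh leaves from 48 h until adult emergence. Held at 25 ± 2 °C, RH 65-80%, 12 h/12 h light/dark. Corrected mortality = (T − C) × 100/(1 − C).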

[2] = tested on: Mythimna separata; test: Insecticidal activity against pre-third-instar larvae of Mythimna separata (Oriental armyworm) assessed as corrected mortality rate at 1 mg/ml measured after 10 days by the leaf-dipping method; conditions: 240 h; procedure, shortened: as §1
[3] = tested on: Mythimna separata; test: Insecticidal activity against pre-third-instar larvae of Mythimna separata (Oriental armyworm) assessed as corrected mortality rate at 1 mg/ml measured after 20 days by the leaf-dipping method; conditions: 480 h; procedure, shortened: as §1

SMILES	mortality at 1000 µg/mL [1] [%]	mortality at 1000 µg/mL [2] [%]	mortality at 1000 µg/mL [3] [%]
COc1cc2c(cc1OC)[C@H](OC(C)=O)[C@H]1COC(=O)[C@@H]1[C@@H]2c1cc(OC)c(OC)c(OC)c1	36.7	10	23.3
COc1cc2c(cc1OC)[C@H](OC(=O)CCl)[C@H]1COC(=O)[C@@H]1[C@@H]2c1cc(OC)c(OC)c(OC)c1	26.7	0	13.3
CCCC(=O)O[C@H]1c2cc(OC)c(OC)cc2[C@@H](c2cc(OC)c(OC)c(OC)c2)[C@H]2C(=O)OC[C@@H]21	33.3	6.7	20
CCCCCC(=O)O[C@H]1c2cc(OC)c(OC)cc2[C@@H](c2cc(OC)c(OC)c(OC)c2)[C@H]2C(=O)OC[C@@H]21	36.7	6.7	23.3
CCCCCCCC(=O)O[C@H]1c2cc(OC)c(OC)cc2[C@@H](c2cc(OC)c(OC)c(OC)c2)[C@H]2C(=O)OC[C@@H]21	53.3	10	30
COc1cc2c(cc1OC)[C@H](OC(=O)Cc1ccccc1)[C@H]1COC(=O)[C@@H]1[C@@H]2c1cc(OC)c(OC)c(OC)c1	26.7	3.3	13.3
COc1cc2c(cc1OC)[C@H](OC(=O)Cc1cccc3ccccc13)[C@H]1COC(=O)[C@@H]1[C@@H]2c1cc(OC)c(OC)c(OC)c1	60	10	26.7
COc1cc2c(cc1OC)[C@H](OC(=O)c1ccccc1)[C@H]1COC(=O)[C@@H]1[C@@H]2c1cc(OC)c(OC)c(OC)c1	36.7	10	26.7
COc1cc2c(cc1OC)[C@H](OC(=O)c1ccc(C)cc1)[C@H]1COC(=O)[C@@H]1[C@@H]2c1cc(OC)c(OC)c(OC)c1	33.3	6.7	16.7
COc1cc2c(cc1OC)[C@H](OC(=O)c1cccc(Cl)c1)[C@H]1COC(=O)[C@@H]1[C@@H]2c1cc(OC)c(OC)c(OC)c1	50	3.3	23.3
COc1cc2c(cc1OC)[C@H](OC(=O)c1ccc([N+](=O)[O-])cc1)[C@H]1COC(=O)[C@@H]1[C@@H]2c1cc(OC)c(OC)c(OC)c1	46.7	3.3	13.3
COc1cc2c(cc1OC)[C@H](OC(=O)c1cccc([N+](=O)[O-])c1)[C@H]1COC(=O)[C@@H]1[C@@H]2c1cc(OC)c(OC)c(OC)c1	36.7	3.3	16.7
CCCC(=O)O[C@@H]1c2cc(OC)c(OC)cc2[C@@H](c2cc(OC)c(OC)c(OC)c2)[C@H]2C(=O)OC[C@@H]21	36.7	3.3	10
CCCCCC(=O)O[C@@H]1c2cc(OC)c(OC)cc2[C@@H](c2cc(OC)c(OC)c(OC)c2)[C@H]2C(=O)OC[C@@H]21	43.3	23.3	26.7
COc1cc2c(cc1OC)[C@@H](OC(=O)Cc1ccccc1)[C@H]1COC(=O)[C@@H]1[C@@H]2c1cc(OC)c(OC)c(OC)c1	33.3	10	16.7
COc1cc2c(cc1OC)[C@@H](OC(=O)Cc1cccc3ccccc13)[C@H]1COC(=O)[C@@H]1[C@@H]2c1cc(OC)c(OC)c(OC)c1	50	13.3	20
COc1cc2c(cc1OC)[C@@H](OC(=O)c1cccc([N+](=O)[O-])c1)[C@H]1COC(=O)[C@@H]1[C@@H]2c1cc(OC)c(OC)c(OC)c1	36.7	10	26.7
CCCCCC(=O)O[C@@H]1c2cc(OCc3ccccc3)c(OCc3ccccc3)cc2[C@@H](c2cc(OC)c(OC)c(OC)c2)[C@H]2C(=O)OC[C@@H]21	33.3	10	13.3
COc1cc([C@@H]2c3cc(OCc4ccccc4)c(OCc4ccccc4)cc3[C@@H](OC(=O)Cc3ccccc3)[C@H]3COC(=O)[C@H]23)cc(OC)c1OC	40	3.3	16.7
COc1cc([C@@H]2c3cc(OCc4ccccc4)c(OCc4ccccc4)cc3[C@@H](OC(=O)Cc3cccc4ccccc34)[C@H]3COC(=O)[C@H]23)cc(OC)c1OC	33.3	3.3	26.7
COc1cc([C@@H]2c3cc(OCc4ccccc4)c(OCc4ccccc4)cc3[C@@H](OC(=O)c3cccc([N+](=O)[O-])c3)[C@H]3COC(=O)[C@H]23)cc(OC)c1OC	33.3	3.3	6.7
COc1cc([C@@H]2c3cc(OCc4ccccc4)c(OCc4ccccc4)cc3[C@H](O)[C@H]3COC(=O)[C@H]23)cc(OC)c1OC [6,7-O,O-DEMETHYLENE-6,7-O,O-DIBENZYLPODOPHYLLOTOXIN]	33.3	10	33.3
COc1cc2c(cc1OC)[C@@H](O)[C@H]1COC(=O)[C@@H]1[C@@H]2c1cc(OC)c(OC)c(OC)c1 [6,7-O,O-DEMETHYLENE-6,7-O,O-DIMETHYLEPIPODOPHYLLOTOXIN]	40	16.7	23.3
COc1cc2c(cc1OC)[C@H](O)[C@H]1COC(=O)[C@@H]1[C@@H]2c1cc(OC)c(OC)c(OC)c1 [6,7-O,O-DEMETHYLENE-6,7-O,O-DIMETHYLPODOPHYLLOTOXIN]	36.7	0	23.3
COc1cc([C@@H]2c3cc(O)c(O)cc3[C@H](O)[C@H]3COC(=O)[C@H]23)cc(OC)c1OC [6,7-O,O-DEMETHYLENEPODOPHYLLOTOXIN]	23.3	0	6.7
COc1cc([C@@H]2c3cc4c(cc3[C@H](O)[C@H]3COC(=O)[C@H]23)OCO4)cc(OC)c1OC [PODOFILOX]	40	13.3	23.3
CC(=O)O[C@@H]1C[C@H](O)[C@@]23CO[C@@H](O)[C@]1(C)[C@@H]2C[C@@H](O)[C@]1(C)[C@@H]3C(=O)[C@H](OC(C)=O)[C@@]2(C)[C@H](c3ccoc3)C[C@H]3O[C@]321 [TOOSENDANIN]	50	10	20
